From ChEMBL document CHEMBL4007444, “Development of New Benzenesulfonamides As Potent and Selective Nav1.7 Inhibitors for the Treatment of Pain” (J Med Chem, 2017)
The source made the active and inactive calls. The rule behind the calls is not given here.

Columns and labels:
Cytochrome P450 3A4 = Cytochrome P450 3A4 (Homo sapiens, UniProt P08684); test: Inhibition of human CYP3A4 assessed as inhibition of dealkylation
Plasma [1] = test: Free plasma concentration in CD-1 mouse at 30 mg/kg, po measured 75 mins post dosage; type: ADME, organism-based; conditions: in vivo, 1.25 h
[2] = target: Sodium channel protein type 5 subunit alpha (Homo sapiens, UniProt Q14524); test: Inhibition of recombinant human Nav1.5 expressed in HEK293 cells assessed as reduction in peak inward current at -50 mV holding potential measured after 600 secs by IonWorks Barracuda patch-clamp assay; type: cell-based
Outline: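 HEK293 cells expressing the channel, measured by population patch clamp on IonWorks Barracuda. External solution (mM): 137 NaCl, 4 KCl, 1 MgCl2, 1.8 CaCl2, 10 HEPES, 10 glucose, pH 7.4. Internal: K-gluconate/KCl, pH 7.2. Compound incubated 600 s between pre- and post-compound reads. Nav1.7: held at -60 mV, 300 ms at -100 mV, then 20 ms test pulse to -20 mV. Nav1.5: held at -40/-50 mV, 300 ms at -100 mV, then step to -10 mV to inactivate.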

[3] = Fraction unbound in CD-1 mouse plasma; type: ADME, cell-free
[4] = target: T1, Sodium channel protein type 9 subunit alpha (Homo sapiens, UniProt Q15858); test: Inhibition of recombinant human Nav1.7 expressed in HEK293 cells assessed as reduction in peak inward current at -70 mV holding potential measured after 600 secs by manual patch clamp electrophysiology assay; type: cell-based
Outline: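 Whole-cell manual patch clamp of HEK293 cells stably expressing recombinant human Nav1.7, held at -70 mV (partially inactivated state). The pipette solution (mM) was 50 CsCl, 90 CsF, 10 NaF, 2 MgCl₂, 10 EGTA and 10 HEPES, pH 7.2, with electrodes of 1-4 MOhm. Percent inhibition of peak inward current was calculated, and IC50 came from a Hill fit to averaged percent inhibition (mean ± S.E.M.).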

[5] = Apparent permeability of the compound at pH 5.5 by PAMPA assay; type: physicochemical
[6] = target: T2, Sodium channel protein type 9 subunit alpha (Mus musculus, UniProt Q62205); test: Inhibition of recombinant mouse Nav1.7 expressed in HEK293 cells assessed as reduction in peak inward current at -70 mV holding potential measured after 600 secs by manual patch clamp electrophysiology assay; type: cell-based
Outline: (§1)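 Whole-cell manual patch clamp of HEK293 cells stably expressing recombinant Nav1.7, holding potential -70 mV (partially inactivated state). Pipette solution (mM): 50 CsCl, 90 CsF, 10 NaF, 2 MgCl2, 10 EGTA, 10 HEPES, pH 7.2; electrode resistance 1-4 MOhm. Percent inhibition of peak inward current; IC50 from a Hill fit to the averaged data; mean ± SEM.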

[7] = Apparent permeability of the compound at pH 7.4 by PAMPA assay; type: physicochemical
[8] = Plasma concentration in CD-1 mouse at 30 mg/kg, po measured 75 mins post dosage; type: ADME, organism-based
[9] = Drug uptake in CD-1 mouse DRG neurons at 30 mg/kg, po measured 75 mins post dosage; type: ADME, organism-based, DRG neuron; conditions: read-out: Drug uptake
Mus musculus [10] = test: Antinociceptive activity in CD-1 mouse assessed as reduction in formalin-stimulated paw flinching at 30 mg/kg, po administered 30 mins prior to formalin challenge measured up to 45 mins; type: functional, organism-based
Outline: (§2)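 Male CD1 mice, oral dosing (10 mL/kg) of compound or vehicle before formalin; 20 μL of 5% formalin (w/v in saline) injected SC into the dorsal right hind paw, which carried a glued metal band, after 60 min acclimation in an individual chamber. Flinching counted automatically for 45 min: phase I is the first 5 min, phase II is 15-45 min. Mean ± SEM, n=10-14/group, ANOVA with Dunnett's test.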

[11] = target: T1, Sodium channel protein type 9 subunit alpha; test: Inhibition of recombinant human Nav1.7 expressed in HEK293 cells assessed as reduction in peak inward current at -60 mV holding potential measured after 600 secs by IonWorks Barracuda patch-clamp assay; type: cell-based
Outline: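 HEK293 cells expressing the channel, measured by population patch clamp on IonWorks Barracuda. Internal: K-gluconate/KCl, pH 7.2. Compound incubated 600 s between pre- and post-compound reads. Nav1.7: held at -60 mV, 300 ms at -100 mV, then 20 ms test pulse to -20 mV. Nav1.5: held at -40/-50 mV, 300 ms at -100 mV, then step to -10 mV to inactivate.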

Mus musculus [12] = test: Antinociceptive activity in CD-1 mouse assessed as reduction in formalin-stimulated paw flinching at 60 mg/kg, po administered 30 mins prior to formalin challenge measured up to 45 mins; type: functional, organism-based; outline: as §2
Plasma [13] = test: Free plasma concentration in CD-1 mouse at 60 mg/kg, po measured 60 mins post dosage; conditions: in vivo, 1 h
Mus musculus [14] = test: Antinociceptive activity in CD-1 mouse assessed as reduction in formalin-stimulated paw flinching at 60 mg/kg, po administered 30 mins prior to formalin challenge measured up to 5 mins; type: functional, organism-based; outline: as §2
[15] = target: T1, Sodium channel protein type 9 subunit alpha; test: Inhibition of recombinant human Nav1.7 expressed in HEK293 cells assessed as reduction in peak inward current at -120 mV holding potential by manual whole-cell patch-clamp assay
Mus musculus [16] = test: Antinociceptive activity in CD-1 mouse assessed as reduction in formalin-stimulated paw flinching at 100 mg/kg, po administered 30 mins prior to formalin challenge measured up to 45 mins; type: functional, organism-based; outline: as §2
Plasma [17] = test: Free plasma concentration in CD-1 mouse at 100 mg/kg, po measured 60 mins post dosage; conditions: in vivo, 1 h
Mus musculus [18] = test: Antinociceptive activity in CD-1 mouse assessed as reduction in formalin-stimulated paw flinching at 100 mg/kg, po administered prior to formalin challenge measured up to 5 mins
[19] = target: T2, Sodium channel protein type 9 subunit alpha; test: Inhibition of Nav1.7 in C57BL/6 mouse DRG neurons assessed as reduction in native TTX-S current amplitude by manual patch clamp electrophysiology assay
[20] = target: Sodium channel protein type 9 subunit alpha (Rattus norvegicus, UniProt O08562); test: Inhibition of rat Nav1.7 assessed as reduction in peak inward current at -70 mV holding potential measured after 600 secs by manual patch clamp electrophysiology assay; outline: as §1

Sodium channel protein type 5 subunit alpha, sequence (Q14524 whole entry): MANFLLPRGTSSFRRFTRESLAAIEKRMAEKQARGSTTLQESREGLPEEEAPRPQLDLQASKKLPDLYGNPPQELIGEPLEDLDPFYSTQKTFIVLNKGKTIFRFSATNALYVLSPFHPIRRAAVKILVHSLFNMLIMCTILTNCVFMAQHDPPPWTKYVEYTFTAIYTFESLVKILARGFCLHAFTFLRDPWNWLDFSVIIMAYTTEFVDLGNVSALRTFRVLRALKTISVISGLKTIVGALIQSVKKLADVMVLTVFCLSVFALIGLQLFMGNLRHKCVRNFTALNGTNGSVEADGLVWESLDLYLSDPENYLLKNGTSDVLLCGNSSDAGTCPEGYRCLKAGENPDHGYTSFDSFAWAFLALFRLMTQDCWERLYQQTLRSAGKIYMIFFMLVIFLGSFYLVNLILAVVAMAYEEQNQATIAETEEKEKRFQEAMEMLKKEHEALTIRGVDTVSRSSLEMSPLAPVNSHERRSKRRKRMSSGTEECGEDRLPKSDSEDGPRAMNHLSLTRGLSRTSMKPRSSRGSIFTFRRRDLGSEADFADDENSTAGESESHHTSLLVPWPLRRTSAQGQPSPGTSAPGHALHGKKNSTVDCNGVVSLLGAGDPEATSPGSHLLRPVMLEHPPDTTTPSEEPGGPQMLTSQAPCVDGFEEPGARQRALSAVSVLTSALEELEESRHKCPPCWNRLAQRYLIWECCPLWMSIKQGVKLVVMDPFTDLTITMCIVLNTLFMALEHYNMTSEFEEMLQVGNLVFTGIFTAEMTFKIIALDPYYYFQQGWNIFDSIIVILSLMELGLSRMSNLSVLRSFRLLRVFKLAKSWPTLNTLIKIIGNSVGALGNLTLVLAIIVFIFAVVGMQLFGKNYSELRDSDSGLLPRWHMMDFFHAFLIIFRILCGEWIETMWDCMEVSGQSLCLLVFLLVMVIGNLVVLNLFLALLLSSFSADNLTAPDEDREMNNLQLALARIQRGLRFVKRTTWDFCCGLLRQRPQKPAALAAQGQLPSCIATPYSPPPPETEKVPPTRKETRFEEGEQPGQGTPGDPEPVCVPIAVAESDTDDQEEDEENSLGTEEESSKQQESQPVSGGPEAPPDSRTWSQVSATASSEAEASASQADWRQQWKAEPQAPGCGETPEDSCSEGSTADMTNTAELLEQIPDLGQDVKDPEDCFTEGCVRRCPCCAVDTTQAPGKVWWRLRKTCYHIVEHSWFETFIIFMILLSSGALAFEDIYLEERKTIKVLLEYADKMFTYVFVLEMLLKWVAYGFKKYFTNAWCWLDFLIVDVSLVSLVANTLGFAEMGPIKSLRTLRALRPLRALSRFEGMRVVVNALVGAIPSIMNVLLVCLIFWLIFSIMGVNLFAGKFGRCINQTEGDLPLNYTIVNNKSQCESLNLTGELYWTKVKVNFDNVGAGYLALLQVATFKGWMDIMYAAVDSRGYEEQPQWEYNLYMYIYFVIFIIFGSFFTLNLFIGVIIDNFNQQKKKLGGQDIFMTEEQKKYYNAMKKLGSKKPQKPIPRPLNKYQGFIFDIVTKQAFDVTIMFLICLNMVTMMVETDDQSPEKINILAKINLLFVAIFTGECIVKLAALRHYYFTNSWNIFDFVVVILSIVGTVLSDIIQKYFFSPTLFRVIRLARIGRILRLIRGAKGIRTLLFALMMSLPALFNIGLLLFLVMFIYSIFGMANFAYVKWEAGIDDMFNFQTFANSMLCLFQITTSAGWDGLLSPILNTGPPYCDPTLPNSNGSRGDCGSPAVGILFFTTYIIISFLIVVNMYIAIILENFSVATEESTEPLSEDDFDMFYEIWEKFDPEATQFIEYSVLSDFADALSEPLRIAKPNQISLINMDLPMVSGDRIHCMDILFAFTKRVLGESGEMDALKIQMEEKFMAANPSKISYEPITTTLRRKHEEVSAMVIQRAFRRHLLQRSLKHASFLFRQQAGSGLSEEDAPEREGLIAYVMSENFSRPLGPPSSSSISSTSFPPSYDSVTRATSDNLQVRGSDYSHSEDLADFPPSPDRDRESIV
Cytochrome P450 3A4, sequence (P08684 whole entry): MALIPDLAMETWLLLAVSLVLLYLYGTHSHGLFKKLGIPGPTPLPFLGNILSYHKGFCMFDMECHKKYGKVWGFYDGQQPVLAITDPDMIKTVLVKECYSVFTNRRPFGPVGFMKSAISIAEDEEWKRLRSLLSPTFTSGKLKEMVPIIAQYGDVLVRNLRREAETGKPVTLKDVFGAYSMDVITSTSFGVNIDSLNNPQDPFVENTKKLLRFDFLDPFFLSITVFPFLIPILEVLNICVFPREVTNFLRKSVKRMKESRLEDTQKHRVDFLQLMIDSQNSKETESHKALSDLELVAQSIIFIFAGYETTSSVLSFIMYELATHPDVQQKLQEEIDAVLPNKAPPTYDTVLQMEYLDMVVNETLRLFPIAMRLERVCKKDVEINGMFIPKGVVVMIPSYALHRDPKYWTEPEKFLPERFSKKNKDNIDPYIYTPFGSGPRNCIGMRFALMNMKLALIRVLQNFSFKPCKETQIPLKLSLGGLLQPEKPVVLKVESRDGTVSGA
T2 sequence (Q62205 whole entry): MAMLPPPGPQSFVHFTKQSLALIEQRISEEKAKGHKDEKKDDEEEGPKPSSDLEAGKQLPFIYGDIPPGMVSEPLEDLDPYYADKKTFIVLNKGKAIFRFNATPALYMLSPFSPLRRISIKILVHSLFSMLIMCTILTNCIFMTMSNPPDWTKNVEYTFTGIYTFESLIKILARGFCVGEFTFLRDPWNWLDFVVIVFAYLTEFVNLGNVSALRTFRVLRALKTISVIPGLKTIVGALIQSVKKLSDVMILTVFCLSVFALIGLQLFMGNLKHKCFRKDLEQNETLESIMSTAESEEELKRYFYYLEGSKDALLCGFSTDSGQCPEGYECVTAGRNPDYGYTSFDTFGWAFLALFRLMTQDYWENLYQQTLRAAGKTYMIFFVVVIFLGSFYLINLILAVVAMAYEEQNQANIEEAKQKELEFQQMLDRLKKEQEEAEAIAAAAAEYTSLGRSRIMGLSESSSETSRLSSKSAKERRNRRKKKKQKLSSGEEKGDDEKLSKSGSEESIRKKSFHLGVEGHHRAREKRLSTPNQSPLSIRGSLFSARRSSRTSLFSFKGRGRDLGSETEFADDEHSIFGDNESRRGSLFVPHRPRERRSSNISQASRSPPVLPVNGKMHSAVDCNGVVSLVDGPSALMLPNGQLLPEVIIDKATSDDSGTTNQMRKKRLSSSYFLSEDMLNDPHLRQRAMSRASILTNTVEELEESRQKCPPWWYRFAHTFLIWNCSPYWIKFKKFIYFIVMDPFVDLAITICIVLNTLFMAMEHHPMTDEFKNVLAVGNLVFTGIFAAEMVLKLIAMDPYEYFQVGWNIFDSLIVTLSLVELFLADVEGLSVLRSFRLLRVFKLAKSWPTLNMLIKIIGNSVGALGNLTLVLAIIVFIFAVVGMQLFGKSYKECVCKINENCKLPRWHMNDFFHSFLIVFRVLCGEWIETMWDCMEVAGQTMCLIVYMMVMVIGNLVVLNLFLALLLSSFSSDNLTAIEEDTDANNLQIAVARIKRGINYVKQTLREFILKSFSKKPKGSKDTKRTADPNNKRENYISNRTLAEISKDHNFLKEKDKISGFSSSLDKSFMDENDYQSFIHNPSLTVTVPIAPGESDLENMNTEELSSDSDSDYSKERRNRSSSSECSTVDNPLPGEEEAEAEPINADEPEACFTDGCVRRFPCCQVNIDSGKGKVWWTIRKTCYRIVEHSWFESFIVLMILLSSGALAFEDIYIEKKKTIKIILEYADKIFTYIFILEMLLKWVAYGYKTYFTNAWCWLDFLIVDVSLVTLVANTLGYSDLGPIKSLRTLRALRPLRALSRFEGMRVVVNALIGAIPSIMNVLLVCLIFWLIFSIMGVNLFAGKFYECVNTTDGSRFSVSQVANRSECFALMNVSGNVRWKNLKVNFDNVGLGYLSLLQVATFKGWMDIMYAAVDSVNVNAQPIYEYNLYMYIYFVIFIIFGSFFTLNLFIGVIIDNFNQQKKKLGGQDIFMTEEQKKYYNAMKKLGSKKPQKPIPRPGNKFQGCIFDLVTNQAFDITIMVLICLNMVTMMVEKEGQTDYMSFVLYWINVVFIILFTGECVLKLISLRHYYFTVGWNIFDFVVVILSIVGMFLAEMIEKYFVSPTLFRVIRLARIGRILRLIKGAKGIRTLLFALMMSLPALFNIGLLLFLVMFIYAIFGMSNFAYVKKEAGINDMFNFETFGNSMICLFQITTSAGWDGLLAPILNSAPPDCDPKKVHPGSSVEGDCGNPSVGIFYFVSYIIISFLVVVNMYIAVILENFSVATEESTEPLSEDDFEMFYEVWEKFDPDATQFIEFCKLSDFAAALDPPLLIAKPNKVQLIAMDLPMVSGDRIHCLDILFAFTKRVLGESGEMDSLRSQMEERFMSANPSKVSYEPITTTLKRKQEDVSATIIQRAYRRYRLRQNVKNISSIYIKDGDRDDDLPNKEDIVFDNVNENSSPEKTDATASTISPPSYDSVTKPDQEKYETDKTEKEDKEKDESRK

| Structure (SMILES) | IC50 [2] [nM] | IC50 [11] [nM] | further results |
| --- | --- | --- | --- |
| O=S(=O)(Nc1nccs1)c1cc(Cl)c(NCC2(CN3CCCC3)CC2)cc1F | 5100 | – | IC50 (Cytochrome P450 3A4): 20000 nM; Cp(f) (Plasma [1]): 240 nM; fraction unbound [3]: 0.2; IC50 [4]: 12 nM; Papp [5]: 4.7 ×10⁻⁶ cm/s; IC50 [6]: 51 nM; Papp [7]: 94.9 ×10⁻⁶ cm/s; concentration at 1.25 h [8]: 1200 nM; concentration at 1.25 h [9]: 1500 nM; Activity (Mus musculus [10]): Active |
| O=S(=O)(Nc1ncns1)c1cc(F)c(OCC2(c3ccc(Cl)cc3)CCNCC2)cc1F | – | 900 | – |
| N[C@H]1CC[C@](CCNc2cc(F)c(S(=O)(=O)Nc3nccs3)cc2Cl)(c2ccccc2)CC1 | > 30000 | – | IC50 (Cytochrome P450 3A4): 6700 nM |
| N[C@H]1CC[C@](CCOc2cc(F)c(S(=O)(=O)Nc3ncns3)cc2F)(c2ccc(Cl)cc2)CC1 | > 30000 | – | – |
| O=S(=O)(Nc1ncns1)c1cc(F)c(OCCC2(c3ccc(Cl)cc3)CCNCC2)cc1F | – | 78 | – |
| N[C@H]1CC[C@@](CCOc2cc(F)c(S(=O)(=O)Nc3ncns3)cc2Cl)(c2ccccc2)CC1 | > 30000 | – | – |
| O=S(=O)(Nc1nccs1)c1cc(Cl)c(NCCC2CCNC2)cc1F (racemic) | > 30000 | 14 | – |
| O=S(=O)(Nc1ncns1)c1cc(F)c(OC[C@@H]2CNCC[C@H]2c2ccc(Cl)cc2)cc1F | – | 2 | – |
| O=S(=O)(Nc1nccs1)c1cc(Cl)c(NCCC2CNC2)cc1F | > 30000 | – | – |
| C[C@]1(CCOc2cc(F)c(S(=O)(=O)Nc3ncns3)cc2F)CC[C@H](N)CC1 | > 30000 | 383 | – |
| N[C@H]1CC[C@@H](CCNc2cc(F)c(S(=O)(=O)Nc3nccs3)cc2Cl)CC1 | 4900 | – | – |
| N[C@H]1CC[C@@](CCOc2cc(F)c(S(=O)(=O)Nc3ncns3)cc2F)(c2ccc(Cl)cc2)CC1 | > 30000 | – | – |
| O=S(=O)(Nc1nccs1)c1cc(Cl)c(NCCC2CCNCC2)cc1F | > 30000 | – | – |
| CC(=O)N1CCCC(CNc2cc(F)c(S(=O)(=O)Nc3nccs3)cc2Cl)C1 (racemic) | > 30000 | 324 | – |
| O=S(=O)(Nc1nccs1)c1cc(Cl)c(NC[C@H]2CCCNC2)cc1F | > 30000 | 49 | IC50 (Cytochrome P450 3A4): 20000 nM |
| O=S(=O)(Nc1nccs1)c1cc(Cl)c(NC[C@@H]2CCCNC2)cc1F | – | 57 | IC50 (Cytochrome P450 3A4): 20000 nM |
| O=S(=O)(Nc1nccs1)c1cc(Cl)c(NCC2CNC2)cc1F | > 30000 | 339 | – |
| O=S(=O)(Nc1ncns1)c1cc(F)c(OCC[C@]2(c3ccccc3)CC[C@@H](NC3CC3)CC2)cc1F | > 30000 | – | – |
| CN[C@H]1CC[C@@](CCOc2cc(F)c(S(=O)(=O)Nc3ncns3)cc2F)(c2ccccc2)CC1 | > 30000 | – | – |

| Structure (SMILES) | IC50 [2] [nM] | IC50 [11] [nM] | further results |
| --- | --- | --- | --- |
| O=S(=O)(Nc1nccs1)c1cc(Cl)c(NCC23CCCN2CCC3)cc1F | – | – | Activity (Mus musculus [12]): Active; Cp(f) (Plasma [13]): 1270 nM; Activity (Mus musculus [14]): inactive |
| CN[C@H]1CC[C@](CCOc2cc(F)c(S(=O)(=O)Nc3ncns3)cc2F)(c2ccccc2)CC1 | > 30000 | – | – |
| O=S(=O)(Nc1ncns1)c1cc(F)c(OCC[C@]2(c3ccccc3)CC[C@H](NC3CC3)CC2)cc1F | > 30000 | – | – |
| N[C@H]1CC[C@@H](CNc2cc(F)c(S(=O)(=O)Nc3nccs3)cc2Cl)CC1 | 1900 | 6 | IC50 [15]: 9400 nM; fraction unbound [3]: 0.08; IC50 [4]: 4 nM; IC50 [6]: 7.5 nM; Activity (Mus musculus [16]): inactive; Cp(f) (Plasma [17]): 320 nM; Activity (Mus musculus [18]): inactive; IC50 [19]: 6 nM; IC50 [20]: 12.3 nM |
| O=S(=O)(Nc1nccs1)c1cc(Cl)c(NC[C@@H]2CCCN(O)C2)cc1F | – | 207 | – |
| N[C@H]1CC[C@@](CCOc2cc(F)c(S(=O)(=O)Nc3ncns3)cc2F)(c2ccccc2)CC1 | > 30000 | 473 | – |
| CN1CCC(CCNc2cc(F)c(S(=O)(=O)Nc3nccs3)cc2Cl)CC1 | > 30000 | – | – |
| N[C@H]1CC[C@](CCOc2cc(F)c(S(=O)(=O)Nc3ncns3)cc2F)(c2ccccc2)CC1 | > 30000 | 15 | – |
| N[C@H]1CC[C@@](CCNc2cc(F)c(S(=O)(=O)Nc3nccs3)cc2Cl)(c2ccccc2)CC1 | > 30000 | – | IC50 (Cytochrome P450 3A4): 9800 nM |
| N[C@H]1CC[C@](CCOc2cc(F)c(S(=O)(=O)Nc3ncns3)cc2Cl)(c2ccccc2)CC1 | > 30000 | – | – |
| O=S(=O)(Nc1nccs1)c1cc(Cl)c(NC[C@H]2CCCN(O)C2)cc1F | – | 186 | – |
| N[C@H]1CC[C@H](CNc2cc(F)c(S(=O)(=O)Nc3nccs3)cc2Cl)CC1 | > 30000 | – | – |
| O=S(=O)(Nc1nccs1)c1cc(Cl)c(NCC2CNCCO2)cc1F (racemic) | > 30000 | 69 | IC50 (Cytochrome P450 3A4): 20000 nM |
| O=S(=O)(Nc1ncns1)c1cc(Cl)c(NCCC2CCCCN2)cc1F (racemic) | – | 15 | – |
| CN1C(C)(C)CC(Nc2cc(F)c(S(=O)(=O)Nc3nccs3)cc2Cl)CC1(C)C | > 30000 | 27 | IC50 (Cytochrome P450 3A4): 20000 nM; Cp(f) (Plasma [1]): 280 nM; fraction unbound [3]: 0.23; IC50 [4]: 17 nM; Papp [5]: 2.3 ×10⁻⁶ cm/s; IC50 [6]: 30 nM; Papp [7]: 24.1 ×10⁻⁶ cm/s; concentration at 1.25 h [8]: 1100 nM; concentration at 1.25 h [9]: 1500 nM |
| N[C@H]1CC[C@@H](CNc2cc(F)c(S(=O)(=O)Nc3ncns3)cc2Cl)CC1 | 2600 | – | IC50 (Cytochrome P450 3A4): 2300 nM |
| C[C@]1(CCOc2cc(F)c(S(=O)(=O)Nc3ncns3)cc2F)CC[C@@H](N)CC1 | > 30000 | 78 | – |
| CN1CCCC(CNc2cc(F)c(S(=O)(=O)Nc3nccs3)cc2Cl)C1 (racemic) | > 30000 | 264 | – |
